We go through two molecules from ChEMBL document CHEMBL4177761, “Highlights of the Structure-Activity Relationships of Benzimidazole Linked Pyrrolidines Leading to the Discovery of the Hepatitis C Virus NS5A Inhibitor Pibrentasvir (ABT-530)” (J Med Chem, 2018).

Residue numbers refer to the chain shown, from its start. ≈ marks a conversion by molar mass, not a printed value.

What is called Tmax is the time from dosing to the highest level. In general, logD refers to lipophilicity at a set pH, counting ionised and neutral species. Low values mean a more hydrophilic compound, high ones a more lipophilic compound. Usually CLint scaled stands for the capacity of the preparation to metabolise the compound, expressed as a volume cleared per time. By AUC(0-inf) is commonly meant the area under the concentration-time curve extrapolated to infinity. Read a high AUC(0-inf) as high exposure. By solubility (kinetic) is commonly meant the concentration staying in solution when a stock, usually in DMSO, is diluted into the medium. By clearance is commonly meant the rate of elimination divided by the concentration. The low end stands for a low capacity for elimination, the high end for a high capacity for elimination. As usually defined, the half-life is the time in which the quantity being followed falls by half. A lower half-life goes with rapid decline. The term bioavailability denotes dose-corrected exposure relative to a reference, in per cent. Usually Cmax stands for the highest concentration seen after dosing.

A short description of data set [1]: Tmax in mouse at 5 mg/kg, po by LC-MS method. The data set is classed as ADME, organism-based. Conditions: in vivo.
Data set [2] relates to T1, Nonstructural protein 5A (Hepatitis C virus), Q5L478 [Y93C].
T1 sequence (whole entry): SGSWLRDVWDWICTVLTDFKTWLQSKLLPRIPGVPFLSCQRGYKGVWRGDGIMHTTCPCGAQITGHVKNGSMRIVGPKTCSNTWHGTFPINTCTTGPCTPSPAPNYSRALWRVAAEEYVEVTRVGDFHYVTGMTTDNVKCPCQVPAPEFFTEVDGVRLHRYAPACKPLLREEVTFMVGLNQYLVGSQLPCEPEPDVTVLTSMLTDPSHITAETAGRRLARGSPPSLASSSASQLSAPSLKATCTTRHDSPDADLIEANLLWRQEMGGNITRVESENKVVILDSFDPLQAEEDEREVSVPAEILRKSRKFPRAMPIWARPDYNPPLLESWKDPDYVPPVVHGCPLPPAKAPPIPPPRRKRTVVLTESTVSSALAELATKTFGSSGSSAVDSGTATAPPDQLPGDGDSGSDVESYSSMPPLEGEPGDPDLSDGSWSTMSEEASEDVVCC
As to the kind of experiment: Inhibition of NS5A Y93C mutant in HuH7 cell infected HCV genotype 1a H77 assessed as decrease in viral replication after 4 days by luciferase reporter gene assay relative to wild type protein. The note with it: Hepatitis C virus (isolate H77). In short, it runs like this:
(§1)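 Stable subgenomic luciferase replicons in Huh-7 cells: genotype 1a-H77 carrying NS5A substitutions M28T, Q30E, Q30R, Y93C, Y93H or Y93N, tested alongside the wild-type replicon. Cells are incubated 4 days with compound in DMEM with 5% FBS. Luciferase read-out, EC50 by 4-parameter logistic fit, and fold change versus wild type.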
(In a reporter assay the amount or activity of a reporter protein is the signal.)

Data set [3] deals with T2, Nonstructural protein 5A (Hepatitis C virus), Q5L478 [Y93N].
T2 sequence (whole entry): T1 sequence (whole entry) with C93N
As to the kind of experiment: Inhibition of NS5A Y93N mutant in HuH7 cell infected HCV genotype 1a H77 assessed as decrease in viral replication after 4 days by luciferase reporter gene assay relative to wild type protein. The note with it: Hepatitis C virus (isolate H77). In short, it runs like this:
as §1

A short description of data set [4]: Lipophilicity, log D of the compound by HPLC method. The data set is classed as physicochemical.
The nature of data set [5]: Intrinsic clearance in rat microsomes. The format is ADME, Microsome.
The nature of data set [6]: Volume of distribution at steady state during terminal phase in mouse at 5 mg/kg, iv by LC-MS method. The format is ADME, organism-based. The note with it: in vivo, read-out: Vbeta.
The target in data set [7] is T3, Nonstructural protein 5A (Hepatitis C virus) (UniProt Q5L478).
T3 sequence (whole entry): T1 sequence (whole entry) with C93Y
Put plainly: Inhibition of NS5A Q30R mutant in HuH7 cell infected HCV genotype 1a H77 assessed as decrease in viral replication after 4 days by luciferase reporter gene assay relative to wild type protein. The note with it: Hepatitis C virus (isolate H77). In short, it runs like this:
as §1

Data set [8] in a line: AUC (0 to infinity) in mouse at 5 mg/kg, iv by LC-MS method. The data set is classed as ADME, organism-based. The arrangement: dose 5 mg/kg, time infinity, route intravenous. Conditions: in vivo.
A short description of data set [9]: Permeability of the compound by PAMPA. The note with it: read-out: permeability. The format is ADME.
Data set [10] in a line: Solubility of the compound by CLND method. The data set is classed as physicochemical.
A short description of data set [11]: AUC (0 to infinity) in mouse at 5 mg/kg, po by LC-MS method. The format is ADME, organism-based. The arrangement: dose 5 mg/kg, route oral, time infinity. The note with it: in vivo.
Data set [12] can be described thus: Volume of distribution at steady state in mouse at 5 mg/kg, iv by LC-MS method. The data set is classed as ADME, organism-based. Conditions: in vivo, read-out: Vdss.
Data set [13] can be described thus: Intrinsic clearance in human microsomes. The data set is classed as ADME, Microsome.
For data set [14], the system named is T4, Nonstructural protein 5A (Hepatitis C virus), Q5L478 [Y93H].
T4 sequence (whole entry): T1 sequence (whole entry) with C93H
As to the kind of experiment: Inhibition of NS5A Y93H mutant in HuH7 cell infected HCV genotype 1b Con1 assessed as decrease in viral replication after 4 days by luciferase reporter gene assay relative to wild type protein. Conditions: Hepatitis C virus (isolate Con1). A digest of the protocol:
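Stable subgenomic luciferase replicons in Huh-7 cells: genotype 1b-Con1 carrying NS5A Y93H or Y93N, tested alongside the wild-type replicon. Cells are incubated 4 days with compound in DMEM with 5% FBS. Luciferase read-out, EC50 from a 4-parameter logistic fit, expressed as fold change versus wild type.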

Data set [15] has the same test system. Put plainly: Inhibition of NS5A Y93H mutant in HuH7 cell infected HCV genotype 1a H77 assessed as decrease in viral replication after 4 days by luciferase reporter gene assay relative to wild type protein. The note with it: Hepatitis C virus (isolate H77). A digest of the protocol:
as §1

In data set [16] the target is T3, Nonstructural protein 5A (Hepatitis C virus). Put plainly: Inhibition of NS5A Q30E mutant in HuH7 cell infected HCV genotype 1a H77 assessed as decrease in viral replication after 4 days by luciferase reporter gene assay relative to wild type protein. The note with it: Hepatitis C virus (isolate H77). In short, it runs like this:
as §1

The target is the same in data set [17]. As to the kind of experiment: Inhibition of NS5A M28T mutant in HuH7 cell infected HCV genotype 1a H77 assessed as decrease in viral replication after 4 days by luciferase reporter gene assay relative to wild type protein. Conditions: Hepatitis C virus (isolate H77). A digest of the protocol: as §1
Data set [18] can be described thus: Plasma clearance in mouse at 3 mg/kg, iv by LC-MS method. The data set is classed as ADME, organism-based. In short, it runs like this:
(§2)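 Single dose, 3 mg/kg, in mouse or rat. IV vehicle: DMSO:Tween 80:PEG-400:D5W 2:5:20:73 (v/v). PO vehicle: Phosol 53 MCT:PEG-400:Poloxamer 124:Cremophor RH40 40:20:20:20 (w/w). Acetonitrile protein precipitation, then LC-MS/MS in negative-ion MRM against an internal standard; LOQ ~20 ng/mL.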

The nature of data set [19]: Volume of distribution at steady state during terminal phase in mouse at 3 mg/kg, iv by LC-MS method. The format is ADME, organism-based. Conditions: in vivo, read-out: Vbeta. A digest of the protocol:
(§3)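 Mice received a single 3 mg/kg IV dose in 2:5:20:73 (v/v) DMSO:Tween 80:PEG-400:D5W. Heparinized plasma taken at 0.1, 0.25, 0.5, 1, 2, 4, 6, 9, 12 and 24 h. Samples precipitated with acetonitrile and assayed by negative-ion MRM LC-MS. Quantified by unweighted linear regression of parent/internal-standard area ratio against spiked standards; LOQ ~20 ng/mL.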

Data set [20] is described as follows: Half life in mouse at 3 mg/kg, po by LC-MS method. The data set is classed as ADME, organism-based. Conditions: in vivo. A digest of the protocol: as §2
A short description of data set [21]: Oral bioavailability in mouse at 3 mg/kg by LC-MS method. The format is ADME, organism-based. The note with it: in vivo. A digest of the protocol:
as §2

A short description of data set [22]: AUC (0 to infinity) in mouse at 3 mg/kg, iv by LC-MS method. The note with it: in vivo. The arrangement: dose 3 mg/kg, route intravenous, time infinity. The format is ADME, organism-based. A digest of the protocol:
as §2

Data set [23] in a line: Drug level in mouse at 3 mg/kg, po at 24 hrs by LC-MS method. The data set is classed as ADME, organism-based. Conditions: in vivo, read-out: Drug uptake. In short, it runs like this: as §2
The nature of data set [24]: Volume of distribution at steady state in mouse at 3 mg/kg, iv by LC-MS method. The format is ADME, organism-based. Conditions: in vivo, read-out: Vdss. In short, it runs like this:
as §3

A short description of data set [25]: Tmax in mouse at 3 mg/kg, po by LC-MS method. The format is ADME, organism-based. Conditions: in vivo.
The nature of data set [26]: Half life in mouse at 3 mg/kg, iv by LC-MS method. The data set is classed as ADME, organism-based. Conditions: in vivo. In short, it runs like this:
as §2

Data set [27] is described as follows: Cmax in mouse at 3 mg/kg, po by LC-MS method. The data set is classed as ADME, organism-based. On the set-up: dose 3 mg/kg, route oral. The note with it: in vivo. In short, it runs like this: as §2
A short description of data set [28]: AUC (0 to infinity) in mouse at 3 mg/kg, po by LC-MS method. The arrangement: dose 3 mg/kg, route oral, time infinity. The format is ADME, organism-based. The note with it: in vivo. In short, it runs like this: as §2

In the case of `COC(=O)N[C@H](C(=O)N1CCC[C@H]1c1nc2ccc([C@H]3CC[C@H](c4ccc5nc([C@@H]6CCCN6C(=O)[C@@H](NC(=O)OC)C(C)C)[nH]c5c4)N3c3ccc(C(C)(C)C)cc3)cc2[nH]1)C(C)C`, the Tmax in data set [1] stood at 1.67 h. The fold change (FC) in data set [2] was 7; in data set [3] it was 510; in data set [7] it was 14; in [14], 2; in data set [15], 216; in data set [16], 61. The fold change (FC) in [17] came out at 4. Further, the logD in data set [4] came out at 5.3. Besides, the CLint scaled in data set [5] is 167 mL/min/kg; in [13], 122 mL/min/kg. The Vd in data set [6] was found to be 1.11 L/kg; in data set [12], 0.65 L/kg. Further, the AUC(0-inf) in data set [8] amounted to 13100 ng·h/mL; in data set [11] it was 1390 ng·h/mL. The Papp in data set [9] was 0.14 ×10⁻⁶ cm/s. Moreover, in data set [10], the solubility (kinetic) came out at 1.6 µM (≈ 1.42 µg/mL).

Turning to `COC(=O)N[C@H](C(=O)N1CCC[C@H]1C(=O)Nc1ccc([C@@H]2CC[C@@H](c3ccc(NC(=O)[C@@H]4CCCN4C(=O)[C@@H](NC(=O)OC)C(C)C)cc3)N2c2ccc(C(C)(C)C)cc2)cc1)C(C)C` [OMBITASVIR], the fold change (FC) in data set [2] came to 1680; in [3], 66700; in data set [7], 800; in data set [14], 77; in data set [15] it was 41400; in data set [17], 8960. Besides, the clearance in data set [18] was 1.83 mL/min/kg. The Vd in data set [19] turned out to be 1.8 L/kg; in [24] it was 1.67 L/kg. For the same molecule, the half-life was 11.7 h in [20] and 11 h in data set [26]. In data set [21], this molecule gave a bioavailability of 41.7%. Moreover, the AUC(0-inf) was found to be 26400 ng·h/mL in [22] and 11000 ng·h/mL in data set [28]. In data set [23], the concentration at 24 h is 205 nM. Besides, the Tmax in data set [25] came out at 7 h. Moreover, the concentration in [27] peaked (Cmax) at 636 nM.
